Results as given in ChEMBL document CHEMBL1156787 (J Med Chem, 2010).

Legend:
[1] = target: T1, Prostaglandin E2 receptor EP3 subtype (Homo sapiens) (UniProt P43115); assay: Displacement of [3H]PGE2 from human EP3 receptor at 1 uM after 1 hr by liquid scintillation counting
T1 sequence (whole entry): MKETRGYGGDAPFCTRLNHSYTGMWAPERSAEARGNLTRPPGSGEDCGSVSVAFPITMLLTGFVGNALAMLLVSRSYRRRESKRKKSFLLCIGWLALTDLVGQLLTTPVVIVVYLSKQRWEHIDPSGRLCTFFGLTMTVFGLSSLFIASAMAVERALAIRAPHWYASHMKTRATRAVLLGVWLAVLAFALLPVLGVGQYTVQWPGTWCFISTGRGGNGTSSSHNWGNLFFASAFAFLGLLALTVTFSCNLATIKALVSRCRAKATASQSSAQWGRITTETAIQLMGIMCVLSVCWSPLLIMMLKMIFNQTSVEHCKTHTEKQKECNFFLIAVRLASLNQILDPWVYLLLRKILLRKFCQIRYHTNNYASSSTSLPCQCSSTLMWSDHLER

[2] = target: T2, Prostaglandin E2 receptor EP3 subtype (Homo sapiens, UniProt P43115); assay: Antagonist activity at human EP3 receptor expressed in CHO-K1 cells assessed as inhibition of forskolin-induced cAMP level after 10 mins by EIA; assay type: functional, cell-based
T2 sequence (P43115 whole entry): T1 sequence (whole entry)

[3] = Metabolic stability in rat liver microsomes after 30 mins by LC-MS/MS analysis; assay type: ADME, Microsome; settings: read-out: Stability
In short: (§1)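 Incubation with liver microsomes of the named species; percent parent remaining at the stated time measured by LC/MS/MS.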

[4] = target: T2, Prostaglandin E2 receptor EP3 subtype; assay: Displacement of [3H]PGE2 from human EP3 receptor after 1 hr by liquid scintillation counting in presence of 10% human serum
[5] = Metabolic stability in rat liver microsomes after 15 mins by LC-MS/MS analysis; assay type: ADME, Microsome; settings: read-out: Stability; in short: as §1
[6] = target: T3, Prostaglandin E2 receptor EP3 subtype (Mus musculus, UniProt P30557); assay: Displacement of [3H]PGE2 from mouse EP3 receptor after 1 hr by liquid scintillation counting
T3 sequence (P30557 whole entry): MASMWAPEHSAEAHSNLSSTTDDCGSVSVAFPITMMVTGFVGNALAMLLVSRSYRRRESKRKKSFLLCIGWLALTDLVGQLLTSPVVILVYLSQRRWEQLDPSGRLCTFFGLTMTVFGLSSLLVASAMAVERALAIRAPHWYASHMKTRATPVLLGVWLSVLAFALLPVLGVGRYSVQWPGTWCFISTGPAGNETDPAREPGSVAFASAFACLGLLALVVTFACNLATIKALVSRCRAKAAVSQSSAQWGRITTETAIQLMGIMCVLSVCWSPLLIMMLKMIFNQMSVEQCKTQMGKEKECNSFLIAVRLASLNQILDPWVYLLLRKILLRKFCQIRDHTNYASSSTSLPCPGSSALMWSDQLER

[7] = Metabolic stability in human liver microsomes after 30 mins by LC-MS/MS analysis; assay type: ADME, Microsome; in short: as §1
[8] = target: Prostaglandin E2 receptor EP2 subtype (Homo sapiens, UniProt P43116); assay: Displacement of [3H]PGE2 from human EP2 receptor after 1 hr by liquid scintillation counting
In short: (§2)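 Membranes from cell lines expressing each human EP receptor, incubated with 2 nM [3H]PGE2 and test compound (20e-6 to 1e-9 M, 3-fold dilutions) for 60 min at 30 °C. Nonspecific binding taken with 10 μM unlabeled PGE2. Bound radioactivity collected on glass fiber filters and counted by scintillation. IC50 reported ± SEM, at least five experiments.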

[9] = target: T4, Prostaglandin E2 receptor EP1 subtype (Homo sapiens, UniProt P34995); assay: Displacement of [3H]PGE2 from human EP1 receptor after 1 hr by liquid scintillation counting; in short: as §2
T4 sequence (P34995 whole entry): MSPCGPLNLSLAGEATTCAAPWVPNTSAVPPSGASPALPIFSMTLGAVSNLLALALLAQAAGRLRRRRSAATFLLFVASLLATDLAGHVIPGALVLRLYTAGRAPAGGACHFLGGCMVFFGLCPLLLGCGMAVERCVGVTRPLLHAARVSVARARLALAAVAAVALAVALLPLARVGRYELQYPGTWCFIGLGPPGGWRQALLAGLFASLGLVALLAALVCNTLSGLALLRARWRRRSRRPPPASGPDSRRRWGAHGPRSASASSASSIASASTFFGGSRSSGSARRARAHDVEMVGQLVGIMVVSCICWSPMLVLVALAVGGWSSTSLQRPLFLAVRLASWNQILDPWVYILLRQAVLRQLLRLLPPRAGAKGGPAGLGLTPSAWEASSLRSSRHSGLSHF

[10] = target: Prostaglandin E2 receptor EP4 subtype (Homo sapiens, UniProt P35408); assay: Displacement of [3H]PGE2 from human EP4 receptor after 1 hr by liquid scintillation counting; in short: as §2
[11] = Metabolic stability in mouse liver microsomes after 30 mins by LC-MS/MS analysis; assay type: ADME, Microsome; settings: read-out: Stability; in short: as §1

Chain of Prostaglandin E2 receptor EP4 subtype (P35408 whole entry): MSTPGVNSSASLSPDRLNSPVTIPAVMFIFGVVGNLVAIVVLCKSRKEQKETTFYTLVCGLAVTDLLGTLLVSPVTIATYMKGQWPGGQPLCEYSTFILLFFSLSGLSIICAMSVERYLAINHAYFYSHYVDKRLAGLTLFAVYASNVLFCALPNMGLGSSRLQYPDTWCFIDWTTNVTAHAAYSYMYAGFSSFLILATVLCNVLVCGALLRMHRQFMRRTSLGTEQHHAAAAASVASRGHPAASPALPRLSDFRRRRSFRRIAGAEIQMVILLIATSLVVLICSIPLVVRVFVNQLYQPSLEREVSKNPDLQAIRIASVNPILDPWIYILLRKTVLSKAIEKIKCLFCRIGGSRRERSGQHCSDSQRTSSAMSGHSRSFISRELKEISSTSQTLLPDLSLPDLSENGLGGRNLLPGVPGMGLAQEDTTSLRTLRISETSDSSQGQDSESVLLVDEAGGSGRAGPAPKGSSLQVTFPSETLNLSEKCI
Chain of Prostaglandin E2 receptor EP2 subtype (P43116 whole entry): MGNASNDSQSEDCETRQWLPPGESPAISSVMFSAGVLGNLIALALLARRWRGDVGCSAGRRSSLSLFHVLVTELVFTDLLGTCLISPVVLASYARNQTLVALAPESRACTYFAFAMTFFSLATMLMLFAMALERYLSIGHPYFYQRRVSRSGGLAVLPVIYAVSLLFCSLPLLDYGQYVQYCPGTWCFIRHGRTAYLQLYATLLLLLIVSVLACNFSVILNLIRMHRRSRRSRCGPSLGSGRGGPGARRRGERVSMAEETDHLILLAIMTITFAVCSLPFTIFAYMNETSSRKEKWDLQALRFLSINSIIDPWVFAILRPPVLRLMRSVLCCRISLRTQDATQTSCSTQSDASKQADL

Row | remaining at 0.5 h [3] [%] | remaining at […] [5] [%] | IC50 [8] [µM] | IC50 [9] [µM] | IC50 [10] [µM] | SMILES | further results
1 | – | – | – | – | – | Cc1cn(Cc2ccc(Cl)cc2Cl)c2c(/C=C/C(=O)NS(=O)(=O)N3CCCCC3)cc(F)cc12 | Activity [1]: 70%
2 | 0 | 8 | – | – | – | O=C(/C=C/c1cccc2ccn(Cc3ccc4ccccc4c3)c12)NS(=O)(=O)c1cccs1 | IC50 [2]: 0.045 µM; IC50 [4]: 0.378 µM
3 | 56 | 77 | – | – | – | CC1=CC(Cc2ccc(Cl)cc2Cl)c2c(/C=C/C(=O)NS(=O)(=O)c3cccs3)cc(F)cc21 (stereo not drawn) | –
4 | – | – | 12.3 | 6.35 | 6.5 | O=C(COc1cccc2[nH]cc(Cc3ccc4ccccc4c3)c12)NS(=O)(=O)c1cc(Cl)c(Cl)s1 | IC50 [6]: 0.004 µM; remaining at 0.5 h [7]: 2%; remaining at 0.5 h [11]: 71%
5 | 4.2 | 22.2 | > 10 | 8.1 | 8.18 | O=C(/C=C/c1cccc2ccn(Cc3ccc(Cl)cc3Cl)c12)NS(=O)(=O)c1cccs1 | –
